In ChEMBL document CHEMBL3526127, “Absorption, elimination, and metabolism of CS-1036, a novel α-amylase inhibitor in rats and monkeys, and the relationship between gastrointestinal distribution and suppression of glucose absorption” (Drug Metab Dispos, 2013):
Each block holds one compound with its values, some of them ahead of it.

How the values were obtained:
[1] = Drug metabolism in rat intestinal […] S9 fractions at 0.42 uCi/ml assessed as metabolite formation in presence of NADPH after 1 hr at 37 degC by LC-MS/MS method; assay type: ADME, subcellular; conditions: s9, 1 h
[2] = Drug excretion in cynomolgus monkey urine at 3 mg/kg, iv administered as single dose after 0 to 48 hrs by scintillation counting method; assay type: ADME, organism-based, Macaca fascicularis; parameters: dose 3 mg/kg, route intravenous; conditions: in vivo
[3] = system: Rattus norvegicus; experiment: Total drug excretion in bile duct cannulated F344 rat at 1 mg/kg, iv administered as single dose after 0 to 48 hrs by scintillation counting method; assay type: ADME, organism-based; parameters: dose 1 mg/kg, route intravenous; conditions: in vivo
In short: (§1)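 Under ether anesthesia, the common bile duct of fasted F344 rats was cannulated. After recovery, rats received 1 mg/kg (41.9 µCi/kg) of the 14C-labelled compound iv or by oral gavage (n = 4). They were kept in Bollman cages, and bile was collected at 0–6, 6–24, 24–30 and 30–48 h at 4°C. Radioactivity was measured by liquid scintillation counting as % of dose.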

[4] = Drug metabolism in human intestinal S9 fractions at 0.42 uCi/ml assessed as metabolite formation in presence of NADPH after 1 hr at 37 degC by LC-MS/MS method; assay type: ADME, Intestine; conditions: s9, 1 h
[5] = Drug metabolism in human kidney S9 fractions at 0.42 uCi/ml assessed as metabolite formation in presence of NADPH after 1 hr at 37 degC by LC-MS/MS method; assay type: ADME, tissue-based; conditions: s9, 1 h
[6] = Drug metabolism in F344 rat feces assessed as 1,4-dideoxy-1,4-imino-D-arabinitol formation by LC-MS/MS method; assay type: ADME, tissue-based
[7] = system: Cynomolgus monkey; experiment: Drug excretion in cynomolgus monkey assessed as drug level found during cage washing at 3 mg/kg, iv administered as single dose after 0 to 48 hrs by scintillation counting method; assay type: ADME, organism-based, Macaca fascicularis; parameters: dose 3 mg/kg, route intravenous; conditions: in vivo
In short: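 Fasted cynomolgus monkeys (n = 4) received [14C]-labelled drug at 3 mg/kg, iv via saphenous vein (191 µCi/kg) or orally by stomach catheter (156.5 µCi/kg). Urine, feces and water cage-wash were collected to 336 h. Samples were counted by liquid scintillation; feces were homogenized in 4-fold water. Results are % of dose, mean ± S.D.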

[8] = Drug metabolism in monkey kidney S9 fractions at 0.42 uCi/ml assessed as metabolite formation in presence of NADPH after 1 hr at 37 degC by LC-MS/MS method; assay type: ADME, tissue-based, Macaca mulatta; conditions: rhesus monkey, s9, 1 h
[9] = Drug excretion in cynomolgus monkey urine at 3 mg/kg, po administered as single dose after 0 to 336 hrs by scintillation counting method; assay type: ADME, organism-based, Macaca fascicularis; parameters: dose 3 mg/kg, route oral; conditions: in vivo
[10] = Ratio of drug level in blood to plasma in F344 rat after 5 mins; assay type: ADME
[11] = system: Rattus norvegicus; experiment: Total drug excretion in bile duct cannulated F344 rat at 1 mg/kg, po administered as single dose after 0 to 48 hrs by scintillation counting method; assay type: ADME, organism-based; parameters: dose 1 mg/kg, route oral; conditions: in vivo; in short: as §1
[12] = system: Ileum; experiment: Drug distribution in F344 rat ileum at 1 mg/kg, po administered as single dose after 2 hrs by scintillation counting method; assay type: ADME, organism-based; parameters: dose 1 mg/kg, route oral; conditions: in vivo
In short: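 [14C]-labelled drug (1 mg/kg, 42.4 µCi/kg) was given orally to fasted F344 rats (148–168 g, n = 3). Contents of stomach, duodenum+jejunum, ileum and cecum were washed out with water at 0.5–8 h, homogenized, solubilized and counted by liquid scintillation. Results are % of dose, mean ± S.D.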

[13] = AUC (0 to infinity) in cynomolgus monkey at 3 mg/kg, iv administered as single dose by LC-MS/MS method; assay type: ADME, organism-based, Macaca fascicularis; parameters: time infinity, dose 3 mg/kg, route intravenous; conditions: plasma
In short: (§2)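 Fasted male F344 rats (146–185 g) or male cynomolgus monkeys (3.48–4.29 kg), n = 4 per dose, given single iv or oral dose of 0.3, 1.0, 3.0 or 10.0 mg/kg; monkeys dosed with 2-week washouts. Blood sampled to 48 h; plasma stored frozen. LC-MS/MS with deuterated internal standard. Noncompartmental analysis: AUClast by trapezoidal rule; AUC0–inf = AUClast + Ctz/terminal rate constant; mean ± S.D.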

[14] = AUClast in cynomolgus monkey at 0.3 mg/kg, iv administered as single dose by LC-MS/MS method; assay type: ADME, organism-based, Macaca fascicularis; parameters: time 0 - last, dose 0.3 mg/kg, route intravenous; conditions: plasma; in short: as §2
[15] = Half life in F344 rat at 10 mg/kg, iv administered as single dose by LC-MS/MS method; assay type: ADME, organism-based; parameters: dose 10 mg/kg, route intravenous; conditions: in vivo
In short: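 Fasted male F344 rats (146–185 g, n = 4 per dose) received single i.v. CS-1036. Plasma was sampled up to 48 h and analysed by LC-MS/MS. t1/2 came from noncompartmental regression of three or more log-transformed terminal-phase points. Mean ± S.D.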

[16] = Tmax in cynomolgus monkey at 3 mg/kg, po administered as single dose by LC-MS/MS method; assay type: ADME, organism-based, Macaca fascicularis; parameters: dose 3 mg/kg, route oral; conditions: in vivo
In short: (§3)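 Male F344 rats (146–185 g) and male cynomolgus monkeys (3.48–4.29 kg), n = 4 each, fasted overnight, received single iv or oral doses of 0.3, 1.0, 3.0 or 10.0 mg/kg. Monkeys had 2-week washouts between doses. Plasma was sampled to 48 h and assayed by LC-MS/MS with deuterated internal standard. Noncompartmental analysis: tmax observed; t1/2 by regression on ≥3 terminal log points; Vss = dose·AUMC/(AUC0–inf)²; Foral = oral/iv AUC0–inf at the same dose.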

[17] = AUC (0 to infinity) in cynomolgus monkey at 1 mg/kg, po administered as single dose by LC-MS/MS method; assay type: ADME, organism-based, Macaca fascicularis; parameters: dose 1 mg/kg, route oral, time infinity; conditions: plasma; in short: as §2
[18] = Volume of distribution at steady state in F344 rat at 3 mg/kg, iv administered as single dose by LC-MS/MS method; assay type: ADME, organism-based; parameters: dose 3 mg/kg, route intravenous; conditions: in vivo, read-out: Vdss; in short: as §3
[19] = Clearance in F344 rat at 10 mg/kg, iv administered as single dose by LC-MS/MS method; assay type: ADME, organism-based; parameters: dose 10 mg/kg, route intravenous; conditions: in vivo
In short: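 Fasted male F344 rats (146–185 g) and male cynomolgus monkeys (3.48–4.29 kg), n = 4 each, received a single iv dose; monkeys had 2-week washouts between doses. Blood was sampled up to 48 h and plasma stored at […]. Plasma parent was quantified by LC-MS/MS with a deuterated internal standard. CL = dose/AUC0–inf by noncompartmental analysis; mean ± S.D.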

[20] = Cmax in F344 rat at 3 mg/kg, po administered as single dose by LC-MS/MS method; assay type: ADME, organism-based; parameters: dose 3 mg/kg, route oral; conditions: in vivo
[21] = AUClast in F344 rat at 3 mg/kg, iv administered as single dose by LC-MS/MS method; assay type: ADME, organism-based; parameters: time 0 - last, dose 3 mg/kg, route intravenous; conditions: plasma; in short: as §2
[22] = Half life in F344 rat at 3 mg/kg, po administered as single dose by LC-MS/MS method; assay type: ADME, organism-based; parameters: dose 3 mg/kg, route oral; conditions: in vivo; in short: as §3
[23] = AUC (0 to infinity) in F344 rat at 1 mg/kg, po administered as single dose by LC-MS/MS method; assay type: ADME, organism-based; parameters: dose 1 mg/kg, route oral, time infinity; conditions: plasma; in short: as §2
[24] = Volume of distribution at steady state in cynomolgus monkey at 1 mg/kg, iv administered as single dose by LC-MS/MS method; assay type: ADME, organism-based, Macaca fascicularis; parameters: dose 1 mg/kg, route intravenous; conditions: in vivo, read-out: Vdss; in short: as §3
[25] = AUC (0 to infinity) in cynomolgus monkey at 1 mg/kg, iv administered as single dose by LC-MS/MS method; assay type: ADME, organism-based, Macaca fascicularis; parameters: time infinity, dose 1 mg/kg, route intravenous; conditions: plasma; in short: as §2
[26] = Half life in F344 rat at 1 mg/kg, po administered as single dose by LC-MS/MS method; assay type: ADME, organism-based; parameters: dose 1 mg/kg, route oral; conditions: in vivo
[27] = Tmax in F344 rat at 3 mg/kg, po administered as single dose by LC-MS/MS method; assay type: ADME, organism-based; parameters: dose 3 mg/kg, route oral; conditions: in vivo; in short: as §3

Drug metabolism [1]: metabolite_not_detected
Drug excretion [2]: 80.13%
Drug excretion [3]: 0.37%
Drug metabolism [4]: metabolite_not_detected
Drug metabolism [5]: metabolite_not_detected
Drug metabolism [6]: metabolite_detected
Drug excretion [7]: 13.7%
Drug metabolism [8]: metabolite_not_detected
Drug excretion [9]: 5.67%
blood plasma ratio at 5 min [10]: 0.575
Drug excretion [11]: 0.59%
Drug uptake [12]: 33.9%
SMILES: C[C@H]1O[C@@H](O[C@H]2[C@H](O)[C@@H](O)[C@@H](O[14C@H]3[14C@H](O)[14CH2]N[14C@@H]3[14CH2]O)O[C@@H]2CO)[C@H](O)[C@@H](O)[C@@H]1O

AUC(0-inf) [13]: 18200 ng·h/mL
AUC(0-t) [14]: 2000 ng·h/mL
half-life [15]: 21.5 h
Tmax [16]: 1.75 h
AUC(0-inf) [17]: 57.9 ng·h/mL
Vd [18]: 0.219 L/kg
clearance [19]: 3.16 mL/min/kg
Cmax [20]: 113 ng/mL
AUC(0-t) [21]: 18700 ng·h/mL
half-life [22]: 4.16 h
AUC(0-inf) [23]: 115 ng·h/mL
Vd [24]: 0.271 L/kg
AUC(0-inf) [25]: 5890 ng·h/mL
half-life [26]: 1.81 h
Tmax [27]: 0.375 h
SMILES: C[C@H]1O[C@@H](O[C@H]2[C@H](O)[C@@H](O)[C@@H](O[C@H]3[C@H](O)CN[C@@H]3CO)O[C@@H]2CO)[C@H](O)[C@@H](O)[C@@H]1O
